Measurements as given in ChEMBL document CHEMBL1145382, “Novel ergopeptides as dual ligands for adenosine and dopamine receptors” (J Med Chem, 2007).
Active and inactive are the calls of the source. No cut-off for these calls is given here.

Tests used:
[1] = target: D(1A) dopamine receptor (Homo sapiens) (UniProt P21728); experiment: Displacement of [3H]SCH 23390 from dopamine D1 receptor in lamb striatum membrane at 50 uM after 1 hr; format: cell membranes; settings: Ovis aries, target entry is the homologue from another species
How it was run: (§1)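 Single-concentration screen at 50 µM ergopeptide on lamb striatal membranes (0.5 mg protein/mL), 22 °C, 50 mM Tris-HCl pH 7.4. Radioligands: [3H]SCH 23390 1.2 nM (D1), [3H]YM 09151-2 0.9 nM (D2), [3H]R-PIA 2.2 nM (A1, with MgCl2 and ADA), [3H]CGS 21680 20.1 nM (A2A, with MgCl2 and ADA). Specific binding displaced, after filtration and scintillation counting.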

[2] = target: T1, Adenosine receptor A1 (Homo sapiens) (UniProt P30542); experiment: Displacement of [3H]R-PIA from adenosine A1 receptor in lamb striatum membrane at 50 uM after 1 hr; format: cell membranes; settings: Ovis aries, target entry is the homologue from another species; how it was run: as §1
T1 sequence (whole entry): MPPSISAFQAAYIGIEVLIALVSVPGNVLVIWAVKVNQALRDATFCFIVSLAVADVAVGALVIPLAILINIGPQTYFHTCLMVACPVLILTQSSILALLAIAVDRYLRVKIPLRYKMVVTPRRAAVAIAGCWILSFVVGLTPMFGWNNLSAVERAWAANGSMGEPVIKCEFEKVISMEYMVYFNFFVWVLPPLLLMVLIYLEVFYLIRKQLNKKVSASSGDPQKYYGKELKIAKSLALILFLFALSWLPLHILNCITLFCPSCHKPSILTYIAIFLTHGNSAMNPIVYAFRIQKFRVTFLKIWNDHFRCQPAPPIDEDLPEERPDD

[3] = target: D(2) dopamine receptor (Homo sapiens) (UniProt P14416); experiment: Antagonist activity at dopamine D2 receptor in SH-SY5Y cells assessed as effect on forskolin-activated intracellular cAMP production at 50 uM; format: functional, cell-based
How it was run: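 SH-SY5Y cells expressing human D2LR, preincubated 5-10 min at 22 °C with 5 µM ZM to block A2AR. Then 50 µM zardaverine, 10 µM forskolin, and 50 µM ergopeptide, with or without 150 nM quinpirole or 50 µM raclopride. 35 min total. cAMP by enzyme immunoassay. Three to six determinations, t test.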

Adenosine receptor A2a [4] = target: T2, Adenosine receptor A2a (Homo sapiens, UniProt P29274); experiment: Antagonist activity at adenosine A2A receptor in SH-SY5Y cells assessed as CGS-induced intracellular cAMP production at 50 uM; format: functional, cell-based
How it was run: (§2)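 SH-SY5Y neuroblastoma cells, endogenous A2AR, stably carrying human D2LR. Serum-starved 12-16 h, in HBSS with 50 µM zardaverine for 10 min, then 50 µM ergopeptide, alone or with the A2AR agonist CGS. 35 min total incubation. cAMP by competitive enzyme immunoassay. Three to six determinations, Student's t test.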

Adenosine receptor A2a [5] = target: T2, Adenosine receptor A2a; experiment: Displacement of [3H]CGS 21680 from adenosine A2A receptor in lamb striatum membrane at 50 uM after 2 hrs; format: cell membranes; settings: Ovis aries, target entry is the homologue from another species; how it was run: as §1
Adenosine receptor A2a [6] = target: T2, Adenosine receptor A2a; experiment: Agonist activity at adenosine A2A receptor in SH-SY5Y cells assessed as CGS-induced intracellular cAMP production at 50 uM; format: functional, cell-based; how it was run: as §2
[7] = target: D(1A) dopamine receptor (Homo sapiens) (UniProt P21728); experiment: Antagonist activity at dopamine D1 receptor transfected in mouse L(tk-) cells assessed as inhibition of SKF-induced stimulation of forskolin-induced cAMP levels; format: functional, cell-based
How it was run: (§3)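 Mouse Ltk- fibroblasts cotransfected with human A1R and D1R, serum-starved 12-16 h. In HBSS with 50 µM zardaverine, then 50 µM ergopeptide, with or without 20 nM SKF or 50 µM SCH. 35 min total incubation. cAMP by competitive enzyme immunoassay. Three to six determinations, t test.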

Adenosine receptor A2a [8] = target: T2, Adenosine receptor A2a; experiment: Displacement of [3H]CGS 21680 from adenosine A2A receptor in lamb striatum membrane after 2 hrs; format: cell membranes, Ovis aries; settings: target entry is the homologue from another species
How it was run: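 Lamb striatal membranes (0.5 mg protein/mL), 22 °C, 50 mM Tris-HCl pH 7.4, with increasing ergopeptide concentrations. Conditions per receptor: D1 1.2 nM [3H]SCH 23390, 1 mM dopamine nonspecific. D2 0.9 nM [3H]YM 09151-2, 100 µM raclopride nonspecific. A1 2.2 nM [3H]R-PIA, 10 mM MgCl2, 0.2 U/mL ADA, 50 µM R-PIA nonspecific. A2A 20.1 nM [3H]CGS 21680, 10 mM MgCl2, 2 U/mL ADA, 1 mM CGS 21680 nonspecific. Filtration, scintillation counting. KD by nonlinear one- or two-site fit. Three to six determinations.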

[9] = target: T1, Adenosine receptor A1 (Homo sapiens); experiment: Agonist activity at adenosine A1 receptor transfected in mouse L(tk-) cells assessed as decrease in forskolin-induced cAMP levels; format: functional, cell-based
How it was run: (§4)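 Mouse Ltk- fibroblasts cotransfected with human A1R and D1R, preincubated 5-10 min at 22 °C with 50 µM SCH to block D1R. Then 50 µM zardaverine, 10 µM forskolin, and 50 µM ergopeptide, with or without 20 nM R-PIA or 50 µM DPCPX. 35 min total. cAMP by enzyme immunoassay. Three to six determinations.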

[10] = target: D(2) dopamine receptor (Homo sapiens) (UniProt P14416); experiment: Displacement of [3H]YM 09151-2 from dopamine D2 receptor in lamb striatum membrane at 50 uM after 2 hrs; format: cell membranes; settings: Ovis aries, target entry is the homologue from another species; how it was run: as §1
[11] = target: T1, Adenosine receptor A1 (Homo sapiens); experiment: Antagonist activity at adenosine A1 receptor transfected in mouse L(tk-) cells assessed as inhibition of R-PIA-induced decrease in forskolin-induced cAMP levels; format: functional, cell-based; how it was run: as §4
[12] = target: D(1A) dopamine receptor (Homo sapiens) (UniProt P21728); experiment: Agonist activity at dopamine D1 receptor transfected in mouse L(tk-) cells assessed as stimulation of cAMP levels; format: functional, cell-based; how it was run: as §3

Sequence of D(1A) dopamine receptor (Homo sapiens) (P21728 whole entry): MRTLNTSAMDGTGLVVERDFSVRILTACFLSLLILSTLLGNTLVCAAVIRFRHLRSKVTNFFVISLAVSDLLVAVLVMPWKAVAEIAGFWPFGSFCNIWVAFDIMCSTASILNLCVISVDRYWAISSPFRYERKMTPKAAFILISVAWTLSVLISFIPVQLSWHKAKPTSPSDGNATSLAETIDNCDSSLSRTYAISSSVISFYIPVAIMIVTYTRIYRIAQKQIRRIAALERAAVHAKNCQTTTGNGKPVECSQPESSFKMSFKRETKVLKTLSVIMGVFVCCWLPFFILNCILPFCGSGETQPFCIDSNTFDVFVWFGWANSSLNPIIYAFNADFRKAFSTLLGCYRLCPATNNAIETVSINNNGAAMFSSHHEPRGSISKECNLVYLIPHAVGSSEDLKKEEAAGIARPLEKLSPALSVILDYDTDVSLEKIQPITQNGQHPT
T2 sequence (P29274 whole entry): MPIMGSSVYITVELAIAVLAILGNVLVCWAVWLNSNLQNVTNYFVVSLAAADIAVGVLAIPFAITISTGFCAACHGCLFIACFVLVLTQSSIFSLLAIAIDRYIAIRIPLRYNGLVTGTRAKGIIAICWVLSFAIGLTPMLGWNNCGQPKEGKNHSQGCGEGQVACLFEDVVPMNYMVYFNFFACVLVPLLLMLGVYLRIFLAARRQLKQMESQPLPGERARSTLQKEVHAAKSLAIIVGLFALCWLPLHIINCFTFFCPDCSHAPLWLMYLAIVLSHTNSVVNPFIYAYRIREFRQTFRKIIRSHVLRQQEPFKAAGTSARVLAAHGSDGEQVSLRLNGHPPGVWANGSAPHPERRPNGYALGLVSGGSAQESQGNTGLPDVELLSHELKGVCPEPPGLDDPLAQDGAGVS
Sequence of D(2) dopamine receptor (Homo sapiens) (P14416 whole entry): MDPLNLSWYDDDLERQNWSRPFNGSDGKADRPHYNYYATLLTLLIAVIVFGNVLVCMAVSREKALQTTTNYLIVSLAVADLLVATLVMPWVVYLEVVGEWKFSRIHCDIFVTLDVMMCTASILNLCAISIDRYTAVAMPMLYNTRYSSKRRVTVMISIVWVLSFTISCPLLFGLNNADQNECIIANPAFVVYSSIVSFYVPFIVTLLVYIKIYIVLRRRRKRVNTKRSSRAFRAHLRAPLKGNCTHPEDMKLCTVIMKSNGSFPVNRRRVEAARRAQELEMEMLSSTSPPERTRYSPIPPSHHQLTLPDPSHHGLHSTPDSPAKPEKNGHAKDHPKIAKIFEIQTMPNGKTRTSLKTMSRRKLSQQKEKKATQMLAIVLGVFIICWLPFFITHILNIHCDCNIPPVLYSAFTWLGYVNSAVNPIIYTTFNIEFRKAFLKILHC

CC(C)[C@H](NC(=O)[C@@H]1C=C2c3cccc4[nH]cc(c34)C[C@H]2N(C)C1)C(=O)N[C@@H](CCC1CCCCC1)C(=O)N1CCCC(C(N)=O)C1 (some centres not stated)
Activity [1]: < 40% | Activity [2]: < 40% | Activity [3]: Active | Activity (Adenosine receptor A2a [4]): Active | Activity (Adenosine receptor A2a [5]): < 40% | Activity (Adenosine receptor A2a [6]): inactive | Activity [7]: inactive | Kd (Adenosine receptor A2a [8]): 50 µM | Activity [9]: inactive | Activity [10]: < 40% | Activity [11]: Active | Activity [12]: Active
